Source: ChEMBL document CHEMBL4831540, “Discovery of Aficamten (CK-274), a Next-Generation Cardiac Myosin Inhibitor for the Treatment of Hypertrophic Cardiomyopathy” (J Med Chem, 2021)

What was measured:
[1] = Tmax in cynomolgus monkey at 1 mg/kg, po; type: ADME, organism-based, Macaca fascicularis; conditions: in vivo
Outline: (§1)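 Single iv or oral doses in male animals, 3 per group except dog iv (2 animals). Plasma concentration–time profiles gave Cmax, tmax, AUC0–t, clearance, steady-state volume of distribution, half-life and bioavailability.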

[2] = Clearance in Sprague-Dawley rat at 1 mg/kg; type: ADME, organism-based; conditions: in vivo
Outline: (§2)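 Rat PK with iv and po administration at 1 mg/kg. Clearance and half-life came from the iv arm, and bioavailability from the iv/po comparison.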

[3] = Plasma protein binding in rat assessed as unbound fraction; type: ADME, cell-free
[4] = molecular target: T1, Cytochrome P450 3A4 (Homo sapiens, UniProt P08684); assay: Inhibition of CYP3A4 in human liver microsomes assessed as midazolam 1'-hyrozylation reaction incubated for 30 mins in presence of NADP by LC-MS/MS analysis; type: ADME
T1 sequence (P08684 whole entry): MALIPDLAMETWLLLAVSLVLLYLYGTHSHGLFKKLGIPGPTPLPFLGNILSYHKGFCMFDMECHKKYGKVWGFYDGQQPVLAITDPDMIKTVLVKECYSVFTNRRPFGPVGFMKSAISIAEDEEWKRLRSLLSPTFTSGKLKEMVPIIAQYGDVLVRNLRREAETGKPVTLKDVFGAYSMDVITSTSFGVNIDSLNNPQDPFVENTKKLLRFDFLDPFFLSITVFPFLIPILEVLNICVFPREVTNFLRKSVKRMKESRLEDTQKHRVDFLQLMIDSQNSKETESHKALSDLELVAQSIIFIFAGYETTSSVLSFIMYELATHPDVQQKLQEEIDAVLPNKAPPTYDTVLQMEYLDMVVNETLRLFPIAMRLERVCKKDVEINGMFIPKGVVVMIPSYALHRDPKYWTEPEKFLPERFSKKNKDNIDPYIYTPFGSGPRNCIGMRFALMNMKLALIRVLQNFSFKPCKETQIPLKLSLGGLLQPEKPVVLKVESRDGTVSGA

[5] = molecular target: T1, Cytochrome P450 3A4; assay: Inhibition of CYP3A4 in human liver microsomes assessed as testosterone 6-beta-hydroxylation reaction incubated for 30 mins in presence of NADP by LC-MS/MS analysis; type: ADME
[6] = Oral bioavailability in Sprague-Dawley rat at 8 mg/kg; type: ADME, organism-based; conditions: in vivo; outline: as §1
[7] = Clearance in cynomolgus monkey at 1 mg/kg, iv; type: ADME, organism-based, Macaca fascicularis; conditions: in vivo
Outline: (§3)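 Multi-species PK study in male animals, n = 3 per group (dog IV arm n = 2). Iv and oral dosing with plasma concentration–time profiles yielding Cmax, tmax, AUC0–t, CL, Vss, t1/2 and F.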

[8] = Plasma protein binding in Sprague-Dawley rat assessed as unbound fraction; type: ADME
[9] = molecular target: Cytochrome P450 2D6 (Homo sapiens, UniProt P10635); assay: Inhibition of CYP2D6 in human liver microsomes assessed as bufuralol 1'-hydroxylation reaction incubated for 30 mins in presence of NADP by LC-MS/MS analysis; type: ADME
Chain of Cytochrome P450 2D6 (P10635 whole entry): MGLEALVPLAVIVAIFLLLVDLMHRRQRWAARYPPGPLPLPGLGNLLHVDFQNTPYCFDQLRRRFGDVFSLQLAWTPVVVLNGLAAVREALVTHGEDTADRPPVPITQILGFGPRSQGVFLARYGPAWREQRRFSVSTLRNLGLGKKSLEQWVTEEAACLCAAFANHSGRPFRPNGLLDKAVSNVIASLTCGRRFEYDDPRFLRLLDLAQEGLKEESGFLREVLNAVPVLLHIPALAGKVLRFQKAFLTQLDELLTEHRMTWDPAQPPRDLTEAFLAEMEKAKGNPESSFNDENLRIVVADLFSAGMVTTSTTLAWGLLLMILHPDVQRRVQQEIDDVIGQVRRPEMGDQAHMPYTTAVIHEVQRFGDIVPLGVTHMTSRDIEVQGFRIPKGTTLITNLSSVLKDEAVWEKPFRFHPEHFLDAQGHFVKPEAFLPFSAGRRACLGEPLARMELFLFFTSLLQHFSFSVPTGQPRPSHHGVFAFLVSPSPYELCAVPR

[10] = Half life in cynomolgus monkey at 1 mg/kg, iv; type: ADME, organism-based, Macaca fascicularis; conditions: in vivo; outline: as §3
[11] = Tmax in Sprague-Dawley rat at 3 mg/kg, po; type: ADME, organism-based; conditions: in vivo; outline: as §1
[12] = Half life in Beagle dog at 1 mg/kg, iv; type: ADME, organism-based, Canis lupus familiaris; conditions: in vivo; outline: as §3
[13] = Half life in mouse at 1 mg/kg, po; type: ADME, organism-based; conditions: in vivo; outline: as §3
[14] = Half life in Sprague-Dawley rat at 2 mg/kg, po; type: ADME, organism-based; conditions: in vivo; outline: as §3
[15] = Half life in Beagle dog at 1 mg/kg, po; type: ADME, organism-based, Canis lupus familiaris; conditions: in vivo; outline: as §3
[16] = Metabolic stability in rat liver microsomes assessed as intrinsic clearance measured upto 90mins by HPLC/MS/MS analysis; type: ADME, Microsome; conditions: read-out: CLH
[17] = Half life in Sprague-Dawley rat at 8 mg/kg, po; type: ADME, organism-based; conditions: in vivo; outline: as §3
[18] = Tmax in Beagle dog at 1 mg/kg, po; type: ADME, organism-based, Canis lupus familiaris; conditions: in vivo; outline: as §1
[19] = Half life in cynomolgus monkey at 1 mg/kg, po; type: ADME, organism-based, Macaca fascicularis; conditions: in vivo; outline: as §3
[20] = Oral bioavailability in Sprague-Dawley rat at 3 mg/kg; type: ADME, organism-based; conditions: in vivo; outline: as §1
[21] = molecular target: T2, Cytochrome P450 2B6 (Homo sapiens, UniProt P20813); assay: Inhibition of CYP2B6 in human liver microsomes assessed as bupropion hydroxylation reaction incubated for 30 mins in presence of NADP by LC-MS/MS analysis; type: ADME
T2 sequence (P20813 whole entry): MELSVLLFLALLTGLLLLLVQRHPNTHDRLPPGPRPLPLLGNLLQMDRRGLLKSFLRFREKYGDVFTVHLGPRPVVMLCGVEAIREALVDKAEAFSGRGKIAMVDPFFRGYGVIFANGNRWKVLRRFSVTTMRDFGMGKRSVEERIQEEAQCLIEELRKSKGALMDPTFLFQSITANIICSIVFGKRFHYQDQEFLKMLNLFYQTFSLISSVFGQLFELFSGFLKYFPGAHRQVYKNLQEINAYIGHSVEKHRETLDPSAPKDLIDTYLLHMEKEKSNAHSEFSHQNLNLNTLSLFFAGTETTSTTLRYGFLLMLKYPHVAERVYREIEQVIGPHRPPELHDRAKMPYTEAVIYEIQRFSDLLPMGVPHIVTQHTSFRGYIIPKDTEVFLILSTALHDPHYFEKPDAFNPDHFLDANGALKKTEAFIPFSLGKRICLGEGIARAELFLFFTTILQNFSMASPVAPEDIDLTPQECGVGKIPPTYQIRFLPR

[22] = AUC (0 to t) in cynomolgus monkey at 1 mg/kg, iv; type: ADME, organism-based, Macaca fascicularis; design: dose 1 mg/kg; conditions: in vivo; outline: as §3
[23] = molecular target: Cytochrome P450 2C9 (Homo sapiens, UniProt P11712); assay: Inhibition of CYP2C9 in human liver microsomes assessed as diclofenac 4'-hydroxylation reaction incubated for 30 mins in presence of NADP by LC-MS/MS analysis; type: ADME
Chain of Cytochrome P450 2C9 (P11712 whole entry): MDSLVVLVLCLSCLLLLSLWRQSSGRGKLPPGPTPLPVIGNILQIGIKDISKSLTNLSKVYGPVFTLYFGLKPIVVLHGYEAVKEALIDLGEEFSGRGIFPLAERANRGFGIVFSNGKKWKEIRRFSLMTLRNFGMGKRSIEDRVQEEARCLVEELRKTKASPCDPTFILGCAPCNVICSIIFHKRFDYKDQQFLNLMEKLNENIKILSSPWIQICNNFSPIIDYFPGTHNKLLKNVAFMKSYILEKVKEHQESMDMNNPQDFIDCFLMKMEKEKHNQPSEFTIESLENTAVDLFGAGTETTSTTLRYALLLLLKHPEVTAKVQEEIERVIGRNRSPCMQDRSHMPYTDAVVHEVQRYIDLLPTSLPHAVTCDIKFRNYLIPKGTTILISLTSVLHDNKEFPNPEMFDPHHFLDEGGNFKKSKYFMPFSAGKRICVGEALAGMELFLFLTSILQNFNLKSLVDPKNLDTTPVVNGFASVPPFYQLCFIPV

[24] = Volume of distribution at steady state in mouse at 0.5 mg/kg, iv; type: ADME, organism-based; conditions: in vivo, read-out: Vdss; outline: as §1
[25] = Metabolic stability in human liver microsomes assessed as intrinsic clearance measured upto 90mins by HPLC/MS/MS analysis; type: ADME, Microsome; conditions: read-out: CLH
[26] = Cmax in Beagle dog at 1 mg/kg, po; type: ADME, organism-based, Canis lupus familiaris; design: route oral, dose 1 mg/kg; conditions: in vivo; outline: as §3
[27] = Half life in Sprague-Dawley rat at 1 mg/kg; type: ADME, organism-based; conditions: in vivo; outline: as §2
[28] = Cmax in Sprague-Dawley rat at 2 mg/kg, po; type: ADME, organism-based; design: route oral, dose 2 mg/kg; conditions: in vivo; outline: as §3
[29] = Plasma protein binding in Beagle dog assessed as unbound fraction; type: ADME, Canis lupus familiaris
[30] = tested on: Rattus norvegicus; assay: Anti-hypertrophic cardiomyopathy in Sprague-Dawley rat assessed as reduction in fractional shortening at 4 mg/kg, po measured upto 24 hrs by echocardiography relative to control; type: functional; design: scale not given: the % may be the effect or the level left; conditions: time hrs <=24
Outline: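 Normal Sprague–Dawley rats were given single oral doses of 0.5–4 mg/kg. Left ventricular dimensions and fractional shortening were measured by echocardiography at selected time points over 24 h, relative to vehicle treatment.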

[31] = Bioavailability in Sprague-Dawley rat at 1 mg/kg, po or 1 mg/kg, iv; type: ADME, organism-based; conditions: in vivo; outline: as §2
[32] = Tmax in Sprague-Dawley rat at 8 mg/kg, po; type: ADME, organism-based; conditions: in vivo; outline: as §1
[33] = Half life in human; type: ADME
[34] = Clearance in mouse at 0.5 mg/kg, iv; type: ADME, organism-based; conditions: in vivo; outline: as §3
[35] = Half life in Sprague-Dawley rat at 3 mg/kg, po; type: ADME, organism-based; conditions: in vivo
[36] = Clearance in Sprague-Dawley rat at 0.5 mg/kg; type: ADME, organism-based; conditions: in vivo
[37] = Tmax in mouse at 1 mg/kg, po; type: ADME, organism-based; conditions: in vivo; outline: as §1
[38] = Cmax in mouse at 1 mg/kg, po; type: ADME, organism-based; design: route oral, dose 1 mg/kg; conditions: in vivo; outline: as §3
[39] = molecular target: Cytochrome P450 2C19 (Homo sapiens, UniProt P33261); assay: Inhibition of CYP2C19 in human liver microsomes assessed as mephenytoin 4-hydroxylation reaction incubated for 30 mins in presence of NADP by LC-MS/MS analysis; type: ADME
Chain of Cytochrome P450 2C19 (P33261 whole entry): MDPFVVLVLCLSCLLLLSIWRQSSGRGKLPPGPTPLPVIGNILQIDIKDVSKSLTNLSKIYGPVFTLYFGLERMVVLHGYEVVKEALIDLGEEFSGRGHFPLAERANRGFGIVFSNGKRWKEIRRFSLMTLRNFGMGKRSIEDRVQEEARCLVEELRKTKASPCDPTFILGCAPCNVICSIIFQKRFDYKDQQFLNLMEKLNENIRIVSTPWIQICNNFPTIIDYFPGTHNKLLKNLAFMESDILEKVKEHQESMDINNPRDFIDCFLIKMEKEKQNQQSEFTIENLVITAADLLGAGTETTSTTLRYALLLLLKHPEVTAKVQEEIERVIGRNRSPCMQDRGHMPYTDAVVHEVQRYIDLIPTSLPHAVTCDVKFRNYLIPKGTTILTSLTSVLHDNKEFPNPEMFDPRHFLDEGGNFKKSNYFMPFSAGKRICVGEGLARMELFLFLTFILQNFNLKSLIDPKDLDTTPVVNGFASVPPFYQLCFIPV

[40] = Clearance in Beagle dog at 1 mg/kg, iv; type: ADME, organism-based, Canis lupus familiaris; conditions: in vivo; outline: as §3
[41] = Ratio of IC50 to IC10 for anti-hypertrophic cardiomyopathy in po dosed Sprague-Dawley rat assessed as reduction in fractional shortening measured upto 24 hrs by echocardiography; type: functional; conditions: time hrs <=24
Outline: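 Sprague–Dawley rats received single oral doses from 0.5 to 4 mg/kg. LV dimensions and fractional shortening were read by echocardiography at set times over 24 h, with blood drawn at each reading for compound level. Concentrations giving 50% and 10% FS reduction were derived, and their IC50/IC10 ratio was calculated.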

## CCc1nc(-c2ccc3c(c2)CC[C@H]3NC(=O)c2cnn(C)c2)no1 [AFICAMTEN]
[1]
  Tmax: 1.17 h
[2]
  clearance: 2.1 mL/min/kg
[3]
  fraction unbound: 0.018
[4]
  IC50: > 100 µM
[5]
  IC50: > 100 µM
[6]
  bioavailability: 79%
[7]
  clearance: 11.2 mL/min/kg
[8]
  fraction unbound: 0.018
[9]
  IC50: > 100 µM
[10]
  half-life: 8.1 h
[11]
  Tmax: 0.42 h
[12]
  half-life: 33.8 h
[13]
  half-life: 3.4 h
[14]
  half-life: 2.6 h
[15]
  half-life: 28.7 h
[16]
  CLint scaled: < 21 mL/min/kg
[17]
  half-life: 3.3 h
[18]
  Tmax: 0.33 h
[19]
  half-life: 12.1 h
[20]
  bioavailability: 58%
[21]
  IC50: > 100 µM
[22]
  AUC(0-t): 1340 ng·h/mL
[23]
  IC50: > 100 µM
[24]
  Vd: 3.14 L/kg
[25]
  CLint scaled: < 11 mL/min/kg
[26]
  Cmax: 245 ng/mL
[27]
  half-life: 3 h
[28]
  Cmax: 1650 ng/mL
[29]
  fraction unbound: 0.251
[30]
  Activity: 70%
[31]
  bioavailability: 55%
[32]
  Tmax: 0.58 h
[33]
  half-life: 67.2 h
[34]
  clearance: 8.8 mL/min/kg
[35]
  half-life: 3.5 h
[36]
  clearance: 2 mL/min/kg
[37]
  Tmax: 0.25 h
[38]
  Cmax: 268 ng/mL
[39]
  IC50: > 100 µM
[40]
  clearance: 3.3 mL/min/kg
[41]
  Ratio: 9.9
